Values belong to the compound of their own block, whether it stands above or below them. Active and inactive are the calls of the source. The calls are words filed in the database; no cut-off is given here.
Key:
Mus musculus [1] = assay: NMDA antagonist activity was measured as ataxia (the inability of the mice to cling to screen platform upon its inversion.) tested in vivo; format: functional
Outline: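 Ataxia was scored in CF-1 mice (22–28 g) on an inverted screen, as failure to cling when the platform was inverted. Scoring was done just before NMDA challenge (25 mg/kg, retrobulbar iv) and after retrobulbar dosing of the test agent in 0.9% saline (5 mL/kg). The result is reported as an ED50.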

Mus musculus [2] = assay: NMDA receptor antagonist activity of compound was demonstarted in vivo by the inhibition of NMDA-induced lethality in mouse tested in vivo; format: functional
Outline: (§1)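 CF-1 mice (22–28 g) were dosed retrobulbar with test agent or vehicle (0.9% saline, 5 mL/kg), 5 or 30 min before a bolus retrobulbar injection of NMDA (25 mg/kg) in saline into the other eye. The endpoint was prevention of death from seizures. ED50 came from at least three half-log doses with 10 mice per dose.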

Glutamate NMDA receptor [3] = assay: NMDA receptor antagonistic activity was assessed from the ability to displace [3H]CPP29,30 from rat cortical membranes.
Outline: (§2)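 Crude synaptic membranes came from Long-Evans male rat forebrain (minus cerebellum and brainstem) and were treated with 0.01% Triton X-100 for 30 min at 37 °C, then washed. Membranes (200–400 µg protein/mL) were incubated with 10 nM [³H]CPP in 50 mM Tris-HCl, pH 7.6, for 15 min at 23 °C, in triplicate, and separated by centrifugation. Nonspecific binding was defined with 1 mM L-glutamate. IC50 came from a nonlinear fit of four or more concentrations.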

Glutamate NMDA receptor [4] = assay: NMDA receptor antagonistic activity was assessed in vitro by deteriming the ability to inhibit glutamate-induced accumulation of [Ca2+] in cultured rat cortical neurons.; format: functional
Outline: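 Rat (Sprague-Dawley, E18) cerebral hemisphere neurons, trypsin-dissociated, plated on poly-L-lysine at 200 000 cells/cm², used on days 14–16. Assay in serum- and Mg-free HBSS with 1.4 mM CaCl₂, pH 7.4, 37 °C. 30-min exposure to 100 µM L-glutamate (final) plus trace ⁴⁵Ca²⁺, with or without test agent. Baseline subtracted. IC50 from ≥4 half-log concentrations, ≥6 replicates each.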

[5] = target: T1, Glutamate NMDA receptor (Rattus norvegicus) (UniProt P35439+Q00959+Q00960+Q00961+Q62645+Q8VHN2+Q9R1M7); assay: NMDA receptor antagonistic ability of 100 uM of compound was assessed from the ability to displace [3H]CPP29,30 from rat cortical membranes.; format: cell membranes; conditions: Membrane
[6] = target: T1, Glutamate NMDA receptor (Rattus norvegicus); assay: N-methyl-D-aspartate glutamate receptor antagonistic ability of 100 uM of compound was assessed from the ability to displace [3H]CPP29,30 from rat cortical membranes.; format: cell membranes; conditions: Membrane
Glutamate NMDA receptor [7] = assay: (§3) N-methyl-D-aspartate glutamate receptor antagonistic activity was assessed from the ability to displace [3H]CPP29,30 from rat cortical membranes.
Mus musculus [8] = assay: Compound was tested in vivo for the maximum dose that protects from NMDA-induced death in mice; Inactive; format: functional
Outline: (§4)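 CF-1 mice (22–28 g) got the test agent by retrobulbar iv injection in 0.9% saline (5 mL/kg), then NMDA 25 mg/kg retrobulbar iv 5 or 30 min later. Doses were tested up to 30 mg/kg, scoring protection from lethal seizures.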

Mus musculus [9] = species: Mus musculus; assay: Compound was tested for the maximum dose that protects from NMDA-induced death in mice; Inactive; format: functional; outline: as §4
Mus musculus [10] = species: Mus musculus; assay: NMDA receptor antagonist activity was measured as ataxia (the inability of the mice to cling to screen platform upon its inversion.); format: functional
Outline: (§5)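 CF-1 mice (22–28 g) were dosed retrobulbarly with test agent or vehicle (0.9% saline, 5 mL/kg). Just before the NMDA challenge they were placed on an inverted screen. Ataxia was scored as failure to cling to the platform after inversion, and ED50 values were derived from dose-response data.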

Mus musculus [11] = assay: NMDA receptor antagonist activity of compound was demonstarted in vivo, by the inhibition of NMDA-induced lethality in mouse; format: functional; outline: as §1
Glutamate NMDA receptor [12] = assay: NMDA receptor antagonistic activity was assessed from the ability to displace [3H]CPP29,30 from rat cortical membranes; outline: as §2
Glutamate NMDA receptor [13] = assay: NMDA receptor antagonistic activity was assessed in vitro by the assement of ability to inhibit glutamate-induced accumulation of [Ca2+] in cultured rat cortical neurons.; format: functional
Outline: (§6)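 Cortical neurons from E18 Sprague-Dawley rat fetuses were tested 14–16 days after plating. Cells were exposed for 30 min at 37 °C to 100 µM L-glutamate with ⁴⁵Ca²⁺ (2 µCi/mL) in Mg-free HBSS containing 1.4 mM CaCl₂ at pH 7.4, then washed and lysed for counting. Baseline uptake was subtracted. IC50 came from at least four half-log concentrations with six or more replicates each.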

Mus musculus [14] = species: Mus musculus; assay: N-methyl-D-aspartate glutamate receptor antagonist activity of compound was demonstarted by the inhibition of NMDA-induced lethality in mouse; format: functional; outline: as §1
Mus musculus [15] = species: Mus musculus; assay: N-methyl-D-aspartate glutamate receptor antagonist activity was measured as ataxia (the inability of the mice to cling to screen platform upon its inversion.); format: functional; outline: as §5
Glutamate NMDA receptor [16] = assay: N-methyl-D-aspartate glutamate receptor antagonistic activity was assessed from the ability to inhibit glutamate-induced accumulation of [Ca2+] in cultured rat cortical neurons.; format: functional; outline: as §6
Glutamate NMDA receptor [17] = assay: as §3; outline: as §2; remark: listed apart in the source
Mus musculus [18] = species: Mus musculus; assay: Compound was tested for the maximum dose that protects from NMDA-induced death; format: functional; outline: as §4
Mus musculus [19] = assay: N-methyl-D-aspartate glutamate receptor antagonist activity of compound was demonstarted by the inhibition of NMDA-induced lethality in mouse;IA means Compound was inactive at 30 mg/kg when examined after 5 or 30 min after iv dosing.; format: functional, organism-based; parameters: dose 30 mg/kg
Outline: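 CF-1 mice (22–28 g) received test agent or vehicle (0.9% saline, 5 mL/kg) by retrobulbar injection 5 min before a bolus retrobulbar NMDA dose of 25 mg/kg in saline, which causes lethal seizures in untreated controls. Protection from death was scored. ED50 came from dose-response curves of at least three half-log doses with 10 mice per dose.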

Mus musculus [20] = assay: N-methyl-D-aspartate glutamate receptor antagonist activity was measured as ataxia (the inability of the mice to cling to screen platform upon its inversion; IA means Compound was inactive at 30 mg/kg when examined after 5 or 30 min after iv dosing; format: functional, organism-based; parameters: dose 30 mg/kg; outline: as §5
[21] = target: T1, Glutamate NMDA receptor (Rattus norvegicus); assay: N-methyl-D-aspartate glutamate receptorA antagonistic activity was assessed from the ability to inhibit glutamate-induced accumulation of [Ca2+] in cultured rat cortical neurons;IA means Compound was inactive up to 250 uM.; format: functional; outline: as §6

I [5]: 10%
SMILES: NC(C(=O)O)c1ccc(P(=O)(O)O)cc1 (stereo not drawn)

I [6]: 19%
SMILES: NC(Cc1cccc(CCP(=O)(O)O)c1)C(=O)O (stereo not drawn)

IC50 (Glutamate NMDA receptor [7]): 0.08 µM
SMILES: O=C(O)C1CN(CCCP(=O)(O)O)CCN1 (stereo not drawn)

I [5]: 4%
SMILES: NC(C(=O)O)c1ccc(CCP(=O)(O)O)cc1 (stereo not drawn)

I [5]: 35%
SMILES: NC(C(=O)O)c1cccc(CCP(=O)(O)O)c1 (stereo not drawn)

I [6]: 54%
SMILES: NC(CCc1ccccc1CP(=O)(O)O)C(=O)O (stereo not drawn)

Continued, compound first:

SMILES: NC(CCCCCP(=O)(O)O)C(=O)O (stereo not drawn) [AP-7]
ED50 (Mus musculus [1]): 17 mg/kg
ED50 (Mus musculus [2]): 56 mg/kg
IC50 (Glutamate NMDA receptor [3]): 0.8 µM
IC50 (Glutamate NMDA receptor [4]): 46 µM

SMILES: NC(C(=O)O)c1ccc(CCCP(=O)(O)O)cc1 (stereo not drawn)
I [5]: 20%

SMILES: NC(Cc1ccc(P(=O)(O)O)cc1)C(=O)O (stereo not drawn)
I [5]: 10%

SMILES: NC(Cc1ccccc1P(=O)(O)O)C(=O)O (stereo not drawn)
I [6]: 3%

SMILES: NC(Cc1cccc(CP(=O)(O)O)c1)C(=O)O (stereo not drawn)
I [5]: 1%

SMILES: NC(C(=O)O)c1cccc(CP(=O)(O)O)c1 (stereo not drawn)
Max dose (Mus musculus [8]): 60 mg/kg
IC50 (Glutamate NMDA receptor [3]): 9.3 µM

SMILES: NC(C(=O)O)c1cccc(P(=O)(O)O)c1 (stereo not drawn)
Max dose (Mus musculus [9]): 30 mg/kg
IC50 (Glutamate NMDA receptor [3]): 17.4 µM

SMILES: NC(CCCc1ccccc1CP(=O)(O)O)C(=O)O (stereo not drawn)
I [5]: 46%

SMILES: NC(C(=O)O)c1ccc(CP(=O)(O)O)cc1 (stereo not drawn)
ED50 (Mus musculus [10]): 19 mg/kg
ED50 (Mus musculus [11]): 8 mg/kg
IC50 (Glutamate NMDA receptor [12]): 1.01 µM
IC50 (Glutamate NMDA receptor [13]): 58 µM

SMILES: NC(Cc1ccc(CP(=O)(O)O)cc1)C(=O)O (stereo not drawn)
ED50 (Mus musculus [14]): 74 mg/kg
ED50 (Mus musculus [15]): 74 mg/kg
IC50 (Glutamate NMDA receptor [16]): 378 µM
IC50 (Glutamate NMDA receptor [17]): 3.3 µM

SMILES: NC(Cc1ccccc1CCP(=O)(O)O)C(=O)O (stereo not drawn)
Max dose (Mus musculus [18]): 30 mg/kg
IA (Mus musculus [19]): inactive
IA (Mus musculus [20]): inactive
IA [21]: inactive
IC50 (Glutamate NMDA receptor [17]): 60.9 µM

SMILES: NC(Cc1cccc(P(=O)(O)O)c1)C(=O)O (stereo not drawn)
I [6]: 15%

Reference: ChEMBL document CHEMBL1124644, “Exploration of phenyl-spaced 2-amino-(5-9)-phosphonoalkanoic acids as competitive N-methyl-D-aspartic acid antagonists” (J Med Chem, 1989)
